These results are taken from paper PMC6044759 (ACS Omega, 2018).

Counter-ions that a name gives are not always drawn.

The conditions of data set [1]: cited from earlier work.
The test system of the next data set is MCF-7 cells. The data set can be described thus: Live and dead assay by flow cytometry. Format: cell-based, human. To be noted: 15 nM, positive control, PI staining. Summed up:
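MCF-7 cells (0.8 × 10^6) were exposed to vehicle, 3 or 6 μM test compound, or 15 nM vinblastine (positive control) for 48 h. Cells were stained with propidium iodide and live and dead percentages were counted by flow cytometry. Values are mean ± SD of three experiments.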
(In flow cytometry, cells or beads pass a laser one at a time.)

For `COc1ccc(/C=C\c2cc(OC)c(OC)c(OC)c2)cc1O` [CA-4, combretastatin A-4], the Solubility in water entry in data set [1] is reported as “poorly soluble in water”.

As for `CC[C@]1(O)C[C@@H]2CN(CCc3c([nH]c4ccccc34)[C@@](C(=O)OC)(c3cc4c(cc3OC)N(C)[C@H]3[C@@](O)(C(=O)OC)[C@H](OC(C)=O)[C@]5(CC)C=CCN6CC[C@]43[C@@H]65)C2)C1` [Vinblastine, Vinblastine sulfate], in the data set on MCF-7 cells, the dead % is given as 83 ± 6% and the live % was found to be 18 ± 6%.
